Assay results of several laboratories.
Each line is one published result; the experiments were not run side by side.
ABL1 T315I phosphorylated: Tyrosine-protein kinase ABL1, phosphorylated (ABL1, Homo sapiens, UniProt P00519, T315I)
ABL1 Q252H non-phosphorylated: Tyrosine-protein kinase ABL1, non-phosphorylated (ABL1, Homo sapiens, UniProt P00519, Q252H)
ABL1 T315I non-phosphorylated: Tyrosine-protein kinase ABL1, non-phosphorylated (ABL1, Homo sapiens, UniProt P00519, T315I)
ABL1 phosphorylated: Tyrosine-protein kinase ABL1, phosphorylated (ABL1, Homo sapiens, UniProt P00519)
ABL1 F317I phosphorylated: Tyrosine-protein kinase ABL1, phosphorylated (ABL1, Homo sapiens, UniProt P00519, F317I)
ABL1 F317L: Tyrosine-protein kinase ABL1 (ABL1, Homo sapiens, UniProt P00519, F317L)

COc1ncc2cc3ccccc3nc2c1C#N  remaining binding (ABL1 T315I phosphorylated; cell-free assay, competition with immobilised ligand; 5 µM): 89%
CN(C)C(=O)Cn1cc(-c2nc([C@@](C)(c3ccc(-c4cnc(N)nc4)cc3)C3CC3)no2)cn1  remaining binding (ABL1 Q252H non-phosphorylated; cell-free assay, competition with immobilised ligand; 1 µM): 0%
O=C(c1ccc(Nc2ncc(Cl)c(-c3ccc(Cl)s3)n2)cc1)N1CCC(N2CCCC2)CC1  remaining binding (Tyrosine-protein kinase ABL1, non-phosphorylated (ABL1, Homo sapiens, UniProt P00519, F317I); binding, competition with immobilised ligand; 1 µM): 97%
c1cncc(-c2cccc(Nc3nccc(NC4CCCCC4)n3)c2)c1  remaining binding (ABL1 T315I non-phosphorylated; binding, competition with immobilised ligand; 10 µM): 79%
C[C@@H](c1ccc(-n2cnc3c(N)ncnc32)cc1)N1CCc2nn(C)c(Cc3ccccc3)c2C1=O  remaining binding (Tyrosine-protein kinase ABL1, non-phosphorylated (ABL1, Homo sapiens, UniProt P00519, H396P); binding, competition with immobilised ligand; 0.1 µM): 13%
CCN1CCN(Cc2ccc(C(=O)Nc3ccc(C)c(Oc4ccc5c(c4)CC(=O)N5)c3)cc2C(F)(F)F)CC1  remaining binding (Tyrosine-protein kinase ABL1, phosphorylated (ABL1, Homo sapiens, UniProt P00519, Q252H); binding, competition with immobilised ligand; 1 µM): 49%
COc1cc(-c2cn(C3CCc4c(F)cccc4N(CC(F)(F)F)C3=O)nn2)ccc1-n1cnc(C)c1 (stereo not drawn)  remaining binding (ABL1 phosphorylated; cell-free assay, competition with immobilised ligand; 1 µM): 100%
O=C(NCC1CCOCC1)c1n[nH]cc1NC(=O)c1c(F)cccc1F  remaining binding (ABL1 phosphorylated; binding, competition with immobilised ligand; 1 µM): 85%
CC1CCCN1c1nccc(-c2cnn3ncccc23)n1 (stereo not drawn)  remaining binding (Tyrosine-protein kinase ABL1 (ABL1, Homo sapiens, UniProt P00519, T315I); binding; 1 µM): 100%
Cc1c(NC(=O)c2cc(C(N)=O)nc3cc(F)ccc23)c(C(F)(F)F)nn1Cc1ccc(C(C)(C)C)cc1  remaining binding (ABL1 T315I phosphorylated; cell-free assay, competition with immobilised ligand; 1 µM): 85%
N[C@H]1CCN(c2nccc(-c3cnn4ncccc34)n2)C1  remaining binding (Tyrosine-protein kinase ABL1 (ABL1, Homo sapiens, UniProt P00519, Q252H); binding; 1 µM): 59%
C[C@@H]1CN(c2cc(-c3nn(C)c4ccc(OC5(C)CC5)cc34)ncn2)C[C@H](C)O1  remaining binding (ABL1 T315I non-phosphorylated; cell-free assay, competition with immobilised ligand; 1 µM): 73%
COc1cnc(Nc2cccc(S(N)(=O)=O)c2)nc1N1CCN(c2ccccc2)C(=O)C1  remaining binding (ABL1 F317I phosphorylated; binding, competition with immobilised ligand; 1 µM): 96%
O=C(NCCCN1CCOCC1)c1ccc(Nc2ncc(Cl)c(-c3ccc(Cl)s3)n2)cc1  remaining binding (ABL1 phosphorylated; binding, competition with immobilised ligand; 1 µM): 36%
Nc1cnc(N2CCc3cc(S(=O)(=O)Nc4c(F)cc(Cl)cc4F)cc(N4CCCC4=O)c32)nc1  remaining binding (Tyrosine-protein kinase ABL1, phosphorylated (ABL1, Homo sapiens, UniProt P00519, F317L); cell-free assay, competition with immobilised ligand; 1 µM): 78%
O=C(NCCCN1CCOCC1)c1ccc(Nc2nccc(-c3cc4ccccc4s3)n2)cc1  remaining binding (Tyrosine-protein kinase ABL1, phosphorylated (ABL1, Homo sapiens, UniProt P00519, H396P); binding, competition with immobilised ligand; 1 µM): 61%
CN(CCCC(F)(F)F)c1nccc(-c2cnn3ncccc23)n1  remaining binding (ABL1 F317L; binding; 1 µM): 100%
CC(=O)N1CCC(c2ccc(C(=O)NC(=N)N)cc2C(F)(F)F)CC1  remaining binding (ABL1 F317I phosphorylated; binding; 1 µM): 96%
CN(c1nccc(-c2cnn3ncccc23)n1)C1CC1  remaining binding (ABL1 F317L; binding; 1 µM): 100%
O=C(c1ccc(Nc2ncc(Cl)c(-c3cc4ccccc4s3)n2)cc1)N1CCC(N2CCCC2)CC1  remaining binding (Tyrosine-protein kinase ABL1, non-phosphorylated (ABL1, Homo sapiens, UniProt P00519); binding, competition with immobilised ligand; 1 µM): 17%
CNC(=O)[C@@H]1CC[C@@H](n2c(-c3ccc4cnccc4c3)nc3ccc(C(=O)NCc4cccc(C(N)=O)c4)cc32)C1  remaining binding (ABL1 Q252H non-phosphorylated; binding, competition with immobilised ligand; 1 µM): 87%
